Experimental data published in ChEMBL document CHEMBL1140056, “Design, synthesis, and antitumor activity of new bis-aminomethylnaphthalenes” (2008).
Active and inactive are the calls of the source. The rule behind the calls is not given here.

Assays:
[1] = Antitumor activity against human NCI60 cells after 48 hrs by SRB assay; type: functional; settings: NCI60, 48 h; for TGI: read-out: pTGI (converted)
Method in brief: (§1)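 Run at NCI in the 60-line human tumour panel. Five concentrations at 10-fold dilutions starting from 10^-4 M, with continuous exposure for 48 h. Growth was read by sulforhodamine B protein staining. GI50 (+50% growth), TGI (0% growth) and LC50 were interpolated from the curves, and MG-MID is the arithmetic mean across all tested lines.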

T47D = assay: Antitumor activity against human T47D cells after 48 hrs by SRB assay; type: functional; method in brief: as §1
MDA-N = assay: Antitumor activity against human MDA-N cells after 48 hrs by SRB assay; type: functional; method in brief: as §1
LOX IMVI = assay: Antitumor activity against human LOXIMVI cells after 48 hrs by SRB assay; type: functional; method in brief: as §1
SK-MEL-28 = assay: Antitumor activity against human SK-MEL-28 cells after 48 hrs by SRB assay; type: functional; settings: SK-MEL-28, 48 h; method in brief: as §1
HT-29 = assay: Antitumor activity against human HT29 cells after 48 hrs by SRB assay; type: functional; settings: HT-29, 48 h; method in brief: as §1
HCT-116 = assay: Antitumor activity against human HCT116 cells after 48 hrs by SRB assay; type: functional; settings: HCT-116, 48 h; method in brief: as §1
MOLT-4 = assay: Antitumor activity against human MOLT4 cells after 48 hrs by SRB assay; type: functional; settings: MOLT-4, 48 h; method in brief: as §1
K562 = assay: Antitumor activity against human K562 cells after 48 hrs by SRB assay; type: functional; settings: K562, 48 h; method in brief: as §1
MDA-MB-435 = assay: Antitumor activity against human MDA-MB-435 cells after 48 hrs by SRB assay; type: functional; settings: MDA-MB-435, 48 h; method in brief: as §1
COLO 205 = assay: Antitumor activity against human COLO205 cells after 48 hrs by SRB assay; type: functional; settings: COLO 205, 48 h; method in brief: as §1
UACC-62 = assay: Antitumor activity against human UACC62 cells after 48 hrs by SRB assay; type: functional; settings: UACC-62, 48 h; method in brief: as §1
SK-MEL-5 = assay: Antitumor activity against human SK-MEL-5 cells after 48 hrs by SRB assay; type: functional; settings: SK-MEL-5, 48 h; method in brief: as §1
Hs-578T = assay: Antitumor activity against human HS578T cells after 48 hrs by SRB assay; type: functional; method in brief: as §1
Tru-Pr1 = assay: Effect on cell cycle in human […] cells at 10 uM after 48 hrs by FACS analysis; type: functional, cell-based
Method in brief: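 TSU-Pr1 prostate carcinoma cells (5×10^5) in exponential growth were treated for 48 h. They were then centrifuged, fixed in ice-cold 70% ethanol, treated with lysis buffer containing RNase, and stained with propidium iodide. DNA content and cell-cycle phases were read by flow cytometry.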

UACC-257 = assay: Antitumor activity against human UACC257 cells after 48 hrs by SRB assay; type: functional; settings: UACC-257, 48 h; method in brief: as §1
[2] = Antitumor activity against human MCF7/ADR-RES cells after 48 hrs by SRB assay; type: functional; settings: NCI/ADR-RES; method in brief: as §1
MDA-MB-231 = assay: Antitumor activity against human MDA-MB-231 cells after 48 hrs by SRB assay; type: functional; settings: MDA-MB-231, 48 h; method in brief: as §1
M14 = assay: Antitumor activity against human M14 cells after 48 hrs by SRB assay; type: functional; settings: M14, 48 h; method in brief: as §1
KM12 = assay: Antitumor activity against human KM12 cells after 48 hrs by SRB assay; type: functional; settings: KM12, 48 h; method in brief: as §1
SW-620 = assay: Antitumor activity against human SW620 cells after 48 hrs by SRB assay; type: functional; settings: SW-620, 48 h; method in brief: as §1
[3] = Antitumor activity against human HL60(TB) cells after 48 hrs by SRB assay; type: functional, HL-60(TB); settings: HL-60, 48 h
Method in brief: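 NCI 60-cell-line primary screen: five concentrations at 10-fold dilutions starting from 10^-4 M. Cells exposed to drug continuously for 48 h. Growth estimated by sulforhodamine B protein assay. GI50 is the interpolated molar concentration giving +50% growth, TGI the concentration giving 0% growth, and LC50 the concentration giving 50% net cell death.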

MCF7 = assay: Antitumor activity against human MCF7 cells after 48 hrs by SRB assay; type: functional; settings: MCF7, 48 h; method in brief: as §1
SK-MEL-2 = assay: Antitumor activity against human SK-MEL-2 cells after 48 hrs by SRB assay; type: functional; settings: SK-MEL-2, 48 h; method in brief: as §1
Malme-3M = assay: Antitumor activity against human MALME3M cells after 48 hrs by SRB assay; type: functional; method in brief: as §1
SR = assay: Antitumor activity against human SR cells after 48 hrs by SRB assay; type: functional; method in brief: as §1
RPMI-8226 = assay: Antitumor activity against human RPMI8226 cells after 48 hrs by SRB assay; type: functional; settings: RPMI-8226, 48 h; method in brief: as §1

## COc1ccc2cc(CN3CCC(C4CCN(Cc5ccc6cc(OC)ccc6c5)CC4)CC3)ccc2c1
[1]
  GI50: 2950 nM
  TGI: 9770 nM
T47D
  GI50: 1780 nM
MDA-N
  GI50: 1700 nM
LOX IMVI
  GI50: 2820 nM
SK-MEL-28
  GI50: 2630 nM
HT-29
  GI50: 3390 nM
HCT-116
  GI50: 3470 nM
MOLT-4
  GI50: 2190 nM
K562
  GI50: 501 nM
MDA-MB-435
  GI50: 1910 nM
COLO 205
  GI50: 1620 nM
UACC-62
  GI50: 1910 nM
SK-MEL-5
  GI50: 1480 nM
Hs-578T
  GI50: 10700 nM
Tru-Pr1
  Activity: inactive
UACC-257
  GI50: 2040 nM
[2]
  GI50: 13200 nM
MDA-MB-231
  GI50: 3310 nM
M14
  GI50: 2450 nM
KM12
  GI50: 3240 nM
SW-620
  GI50: 3160 nM
[3]
  GI50: 2630 nM
MCF7
  GI50: 5250 nM
SK-MEL-2
  GI50: 6460 nM
Malme-3M
  GI50: 2290 nM
SR
  GI50: 1230 nM
RPMI-8226
  GI50: 1740 nM

## COc1ccc2cc(CNCCOCCOCCNCc3ccc4cc(OC)ccc4c3)ccc2c1
[1]
  GI50: 724 nM
  LC50: 5250 nM
  TGI: 1910 nM

## COc1ccc2cc(CNCCCN3CCN(CCCNCc4ccc5cc(OC)ccc5c4)CC3)ccc2c1
[1]
  GI50: 1100 nM
  LC50: 5620 nM
  TGI: 2450 nM

## COc1cc(NS(C)(=O)=O)ccc1Nc1c2ccccc2nc2ccccc12 [AMSACRINE]
[1]
  GI50: 229 nM
  TGI: 3390 nM

## c1ccc2c(CNCCCCCCCCCCCCNCc3cccc4ccccc34)cccc2c1
[1]
  GI50: 2190 nM
  TGI: 4370 nM

## c1ccc2c(CNCCCCCCCCNCc3cccc4ccccc34)cccc2c1
[1]
  GI50: 2400 nM
  TGI: 5250 nM

## O=C1c2c(O)ccc(O)c2C(=O)c2c(NCCNCCO)ccc(NCCNCCO)c21 [MITOXANTRONE]
[1]
  GI50: 47.9 nM
  TGI: 692 nM

## c1ccc2cc(CNCCOCCOCCNCc3ccc4ccccc4c3)ccc2c1
[1]
  GI50: 1700 nM
  LC50: 10000 nM
  TGI: 3720 nM

## c1ccc2cc(CN3CCC(C4CCN(Cc5ccc6ccccc6c5)CC4)CC3)ccc2c1
[1]
  GI50: 2880 nM
  LC50: 25100 nM
  TGI: 8320 nM

## COc1ccc2cc(CNCCCCCCCCNCc3ccc4cc(OC)ccc4c3)ccc2c1
[1]
  GI50: 1150 nM
  LC50: 6310 nM
  TGI: 2400 nM

## c1ccc2c(CN3CCC(C4CCN(Cc5cccc6ccccc56)CC4)CC3)cccc2c1
[1]
  GI50: 1950 nM
  LC50: 9550 nM
  TGI: 4270 nM

## COc1ccc2cc(CNCCCCCCNCc3ccc4cc(OC)ccc4c3)ccc2c1
[1]
  GI50: 603 nM
  LC50: 4070 nM
  TGI: 1740 nM

## c1ccc2c(CNCCCCCCNCc3cccc4ccccc34)cccc2c1
[1]
  GI50: 5370 nM
  LC50: 29500 nM
  TGI: 12300 nM

## COc1ccc2cc(CNCCCCCCCCCCCCNCc3ccc4cc(OC)ccc4c3)ccc2c1
[1]
  GI50: 15500 nM
  LC50: 55000 nM
  TGI: 29500 nM

## c1ccc2c(CNCCCN3CCN(CCCNCc4cccc5ccccc45)CC3)cccc2c1
[1]
  GI50: 6610 nM
  LC50: 43700 nM
  TGI: 19500 nM
